Assays:
[1] = Half life in rat plasma at 10 uM up to 360 mins by LC-MS/MS analysis; type: ADME, cell-free
In short: (§1)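 Plasma incubated in duplicate at 37 °C with 10 µM test compound (1% methanol; from 1 mM methanol stock). Samples taken at 0, 15, 30, 60, 120, 240 and 360 min and quenched with 9 volumes of ice-cold methanol containing 500 nM internal standard, then centrifuged. Analyte/IS area ratios were quantified by LC-MS/MS as % remaining versus T0. t1/2 = −0.693/k, with k from the slope of log % remaining versus time.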

Plasma [2] = assay: Stability in rat plasma at 10 uM up to 360 mins in presence of EDTA by LC-MS/MS analysis; type: ADME, cell-free; details: 6 h
In short: (§2)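 Rat plasma incubated in duplicate at 37 °C with 10 µM test compound (1% methanol), plus either 1 mM DTNB (11) or 0.5 mM EDTA (12). Duplicate controls used methanol in place of the inhibitor. Samples taken from 0 to 360 min and quenched with 9 volumes of cold methanol containing internal standard. Remaining compound measured by LC-MS/MS relative to T0.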

[3] = Half life in human plasma at 10 uM up to 360 mins by LC-MS/MS analysis; type: ADME, cell-free; in short: as §1
Liver carboxylesterase 1 [4] = biological target: T1, Liver carboxylesterase 1 (Homo sapiens, UniProt P23141); assay: Drug metabolism assessed as human CES1-mediated compound hydrolysis after 6 hrs; type: ADME
T1 sequence (P23141 whole entry): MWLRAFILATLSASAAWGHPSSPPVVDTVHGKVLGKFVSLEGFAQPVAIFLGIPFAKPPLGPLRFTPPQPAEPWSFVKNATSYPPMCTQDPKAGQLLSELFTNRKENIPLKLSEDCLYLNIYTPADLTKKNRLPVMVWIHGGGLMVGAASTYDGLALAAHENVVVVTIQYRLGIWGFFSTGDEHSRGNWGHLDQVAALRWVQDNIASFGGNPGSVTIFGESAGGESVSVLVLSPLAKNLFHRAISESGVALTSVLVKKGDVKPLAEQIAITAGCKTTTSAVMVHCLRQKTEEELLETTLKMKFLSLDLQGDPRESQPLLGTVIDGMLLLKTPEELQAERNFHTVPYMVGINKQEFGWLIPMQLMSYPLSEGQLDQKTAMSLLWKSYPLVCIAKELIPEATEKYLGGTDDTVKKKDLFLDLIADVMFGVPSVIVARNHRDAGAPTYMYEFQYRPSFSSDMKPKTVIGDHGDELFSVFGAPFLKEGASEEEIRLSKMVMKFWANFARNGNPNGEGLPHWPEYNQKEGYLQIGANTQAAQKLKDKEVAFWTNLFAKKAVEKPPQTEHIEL

Liver carboxylesterase 1 [5] = biological target: T2, Liver carboxylesterase 1 (Mus musculus, UniProt Q8VCC2); assay: Drug metabolism assessed as mouse CES1-mediated compound hydrolysis after 6 hrs; type: ADME
T2 sequence (Q8VCC2 whole entry): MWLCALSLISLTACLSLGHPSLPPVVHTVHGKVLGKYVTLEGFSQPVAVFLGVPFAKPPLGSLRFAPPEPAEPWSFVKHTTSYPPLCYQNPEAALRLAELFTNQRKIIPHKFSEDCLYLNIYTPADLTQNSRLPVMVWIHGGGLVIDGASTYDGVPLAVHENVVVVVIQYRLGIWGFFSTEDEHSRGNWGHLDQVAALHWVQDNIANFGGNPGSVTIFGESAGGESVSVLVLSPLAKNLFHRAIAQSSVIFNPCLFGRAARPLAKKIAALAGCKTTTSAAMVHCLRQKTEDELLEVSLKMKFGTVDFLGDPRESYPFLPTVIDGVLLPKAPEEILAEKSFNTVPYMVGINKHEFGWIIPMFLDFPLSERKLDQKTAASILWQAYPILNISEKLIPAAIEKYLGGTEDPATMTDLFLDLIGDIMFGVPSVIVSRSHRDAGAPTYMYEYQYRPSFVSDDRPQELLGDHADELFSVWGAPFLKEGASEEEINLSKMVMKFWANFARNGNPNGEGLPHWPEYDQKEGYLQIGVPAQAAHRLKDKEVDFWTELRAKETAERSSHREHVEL

[6] = Half life in rat liver microsomes at 1 uM up to 120 mins by LC-MS/MS analysis; type: ADME, microsome
In short: (§3)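 Run under non-oxidative conditions, in duplicate at 37 °C: 1 µM test compound (1% methanol) with 1 mg/mL rat liver or rat intestinal microsomal protein. Samples taken at 0, 15, 30, 60 and 120 min and quenched with 4 volumes of cold methanol or acetonitrile containing 200 nM internal standard. Triplicate controls used denatured microsomes. LC-MS/MS gave % remaining versus T0; t1/2 = −0.693/k.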

[7] = Half life in rat intestinal microsomes at 1 uM up to 120 mins by LC-MS/MS analysis; type: ADME, Intestine, Microsome; in short: as §3
Plasma [8] = assay: Stability in rat plasma at 10 uM up to 360 mins in presence of DTNB by LC-MS/MS analysis; type: ADME, cell-free; details: 6 h; in short: as §2
[9] = Half life in human liver microsomes at 10 uM up to 120 mins by LC-MS/MS analysis; type: ADME, microsome

Row | Structure (SMILES) | half-life at 10 µM [1] [h] | Stability (Plasma [2]) | half-life at 10 µM [3] [h] | other results
1 | CC(Cc1ccccc1)(C(=O)NO)C(=O)NCc1ccccc1 (centres undefined) | 1.5 | Unstable | > 6 | 
2 | O=C(NO)C(Cc1ccccc1)C(=O)NCc1ccccc1 (centres undefined) | 0.8 | Unstable | > 6 | Drug metabolism (Liver carboxylesterase 1 [4]): Metabolite_Detected; Drug metabolism (Liver carboxylesterase 1 [5]): Metabolite_Detected
3 | O=C(NO)C1Cc2ccccc2CN1S(=O)(=O)c1ccccc1 (centres undefined) | 0.7 | Unstable | > 6 | 
4 | O=C(CCc1ccccc1)NO |  | Unstable |  | Drug metabolism (Liver carboxylesterase 1 [4]): Metabolite_Detected; Drug metabolism (Liver carboxylesterase 1 [5]): Metabolite_Detected; half-life at 1 µM [6]: 0.25 h; half-life at 1 µM [7]: > 6 h
5 | CC(CCc1ccccc1)C(=O)NO (centres undefined) | > 6 |  | > 6 | 
6 | O=C(CCCCc1ccccc1)NO | 0.9 to 0.93 | Unstable | > 6 | 
7 | O=C(CCCC1CCCCC1)NO | 0.05 |  | > 6 | Drug metabolism (Liver carboxylesterase 1 [4]): Metabolite_Detected; Drug metabolism (Liver carboxylesterase 1 [5]): Metabolite_Detected
8 | O=C(NO)C(Cc1ccccc1)C(=O)NCc1ccncc1 (centres undefined) | 3.3 | Unstable | > 6 | 
9 | O=C(NO)C(Cc1ccccc1)C(=O)NCc1ccc(F)cc1 (centres undefined) |  | Unstable |  | 
10 | O=C(CC(=O)NCc1ccccc1)NO | > 6 |  | > 6 | 
11 | O=C(CC12CC3CC(CC(C3)C1)C2)NO | > 6 |  | > 6 | 
12 | O=C(/C=C/c1ccc(S(=O)(=O)Nc2ccccc2)cc1)NO | > 6 |  | > 6 | 
13 | O=C(CC(=O)NCc1ccc(F)cc1)NO | > 6 |  | > 6 | 
14 | O=C(C=C(c1ccccc1)c1ccccc1)NO | > 6 |  | > 6 | Drug metabolism (Liver carboxylesterase 1 [4]): Metabolite_Detected; Drug metabolism (Liver carboxylesterase 1 [5]): Metabolite_Detected
15 | O=C(NO)[C@H](Cc1ccccc1)NS(=O)(=O)c1ccccc1 | 0.1 | Unstable | > 6 | 
16 | O=C(CCCCCc1ccccc1)NO | 4.5 | Unstable | > 6 | 
17 | O=C(CC1CCCCC1)NO | > 6 |  | > 6 | 
18 | O=C(CCC(=O)Nc1ccccc1)NO | 0.43 |  | 2.4 | Drug metabolism (Liver carboxylesterase 1 [4]): Metabolite_Detected; Drug metabolism (Liver carboxylesterase 1 [5]): Metabolite_Detected
19 | O=C(NO)C(Cc1ccncc1)C(=O)NCc1ccccc1 (centres undefined) | 4.5 | Unstable | > 6 | 
20 | O=C(CCNC(=O)c1ccccc1)NO | 2.5 | Unstable | > 6 | 
21 | O=C(NO)C1CCN(C(=O)c2ccccc2)C1 (centres undefined) | > 6 |  | > 6 | 
22 | O=C(CC(=O)Nc1ccccc1)NO | > 6 |  | > 6 | 
23 | CC(C)(C(=O)NO)C(=O)NCc1ccccc1 | > 6 |  | > 6 | 
24 | O=C(NO)C(CCc1ccccc1)Cc1ccccc1 (centres undefined) | > 6 |  | > 6 | 
25 | CC(C(=O)NO)C(=O)NCc1ccccc1 (centres undefined) | > 6 |  | > 6 | 
26 | CC(C)[C@H](C(=O)NO)N(Cc1ccccc1)S(=O)(=O)c1ccccc1 | > 6 |  | > 6 | 

Row | Structure (SMILES) | half-life at 10 µM [1] [h] | Stability (Plasma [2]) | half-life at 10 µM [3] [h] | other results
27 | O=C(N[C@@H](CO)C(=O)NO)c1ccc(-c2ccccc2)cc1 | > 6 |  | > 6 | 
28 | CS(=O)(=O)C(CCc1ccccc1)(Cc1ccccc1)C(=O)NO (centres undefined) | > 6 |  | > 6 | 
29 | O=C(CCNCc1ccccc1)NO | 2.1 | Unstable | > 6 | 
30 | CC(CCc1ccccc1)(C(=O)NO)S(=O)(=O)c1ccccc1 (centres undefined) | > 6 |  | > 6 | 
31 | O=C(CCC12CC3CC(CC(C3)C1)C2)NO | 0.5 |  | > 6 | Stability (Plasma [8]): Unstable
32 | O=C(NO)C1(C(=O)NCc2ccccc2)CC1 | > 6 |  | > 6 | 
33 | O=C(CCC1CCCCC1)NO | 0.06 |  | > 6 | Drug metabolism (Liver carboxylesterase 1 [4]): Metabolite_Detected; Drug metabolism (Liver carboxylesterase 1 [5]): Metabolite_Detected
34 | O=C(CNC(=O)Cc1ccccc1)NO | 0.29 | Unstable | > 6 | 
35 | O=C(NO)C1(NS(=O)(=O)c2ccccc2)CCOCC1 | > 6 |  | > 6 | 
36 | C[C@H](NCc1ccccc1)C(=O)NO | > 6 |  | > 6 | 
37 | O=C(CNC(=O)c1ccccc1)NO | 0.58 | Unstable | > 6 | 
38 | O=C(NO)C(Cc1ccc2ccccc2c1)C(=O)NCc1ccccc1 (centres undefined) | 0.1 | Unstable | > 6 | Drug metabolism (Liver carboxylesterase 1 [4]): Metabolite_Detected; Drug metabolism (Liver carboxylesterase 1 [5]): Metabolite_Detected
39 | O=C(NCC(C(=O)NO)N1CCCCC1)c1ccccc1 (centres undefined) | 0.4 | Unstable | > 6 | 
40 | O=C(CNCCc1ccccc1)NO | 0.5 | Unstable | > 6 | 
41 | O=C(NO)[C@@H](Cc1ccccc1)N(Cc1ccccc1)S(=O)(=O)c1ccccc1 | > 6 |  | > 6 | 
42 | O=C(NO)[C@H](Cc1ccccc1)NCc1ccccc1 | 1.8 | Unstable | > 6 | 
43 | O=C(NO)C(CCc1ccccc1)S(=O)(=O)c1ccccc1 (centres undefined) | > 6 |  | > 6 | 
44 | O=C(CNCc1ccccc1)NO | 3.6 | Unstable | > 6 | 
45 | O=C(/C=C/c1ccc(-c2ccccc2)cc1)NO | > 6 |  | > 6 | 
46 | CC(Cc1ccccc1)(C(=O)NO)C(=O)NCc1ccc(F)cc1 (centres undefined) |  | Unstable |  | 
47 | CC(C(=O)NO)C(=O)NCc1ccc(F)cc1 (centres undefined) | > 6 |  | > 6 | 
48 | O=C(CCCCCCc1ccccc1)NO | > 6 |  | > 6 | 
49 | O=C(/C=C/c1ccc(Cl)cc1Cl)NO [CINNAMIC ACID HYDROXAMATE] | > 6 |  | > 6 | 
50 | CCCCc1nc2cc(/C=C/C(=O)NO)ccc2n1CCN(CC)CC [PRACINOSTAT] | > 6 |  | > 6 | 
51 | CC(=O)Oc1cc2c(s1)CCN(C(C(=O)C1CC1)c1ccccc1F)C2 (centres undefined) [PRASUGREL] |  |  |  | half-life at 1 µM [7]: 0.0167 h
52 | CCOC(=O)[C@H](CCc1ccccc1)N[C@@H](C)C(=O)N1[C@H](C(=O)O)C[C@H]2CCCC[C@@H]21 [TRANDOLAPRIL] |  |  |  | half-life at 10 µM [9]: 0.333 h; half-life at 1 µM [6]: 0.117 h

From ChEMBL document CHEMBL4028870, “Controlling Plasma Stability of Hydroxamic Acids: A MedChem Toolbox” (J Med Chem, 2017)
